Data published in ChEMBL document CHEMBL1135661, “Design of noncovalent inhibitors of human cathepsin L. From the 96-residue proregion to optimized tripeptides” (J Med Chem, 2002).
pKi: −log10 of the molar value. Peptide text beside a SMILES is read from it. * marks the point of attachment. Phenylacetyl(4-Ph) = O=C(Cc1ccc(-c2ccccc2)cc1)*

Columns and labels:
Procathepsin L = Procathepsin L (Homo sapiens, UniProt P07711); assay: Inhibitory activity against human Cathepsin L
Cathepsin B = Cathepsin B (Homo sapiens, UniProt P07858); assay: Specificity of Cathepsin B inhibition by the compound
Procedure, shortened: (§1)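 Recombinant human cathepsins B and K were expressed in Pichia pastoris and stored inhibited with MMTS or HgCl2 (B at 4 °C, K at −80 °C). Both were reactivated with 2 mM DTT and E-64 titrated. Cbz-Phe-Arg-MCA was kept well below KM, at 25 °C, pH 6.0 (50 mM phosphate, 5 mM EDTA, 0.2 M NaCl, 3% DMSO). Read-out was fluorescence at 380/440 nm. Ki came from 1/vs vs [I] plots or slow-binding analysis.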

Cathepsin K = biological target: T1, Cathepsin K (Homo sapiens, UniProt P43235); assay: Specificity of Cathepsin K inhibition by the compound; procedure, shortened: as §1
T1 sequence (P43235 whole entry): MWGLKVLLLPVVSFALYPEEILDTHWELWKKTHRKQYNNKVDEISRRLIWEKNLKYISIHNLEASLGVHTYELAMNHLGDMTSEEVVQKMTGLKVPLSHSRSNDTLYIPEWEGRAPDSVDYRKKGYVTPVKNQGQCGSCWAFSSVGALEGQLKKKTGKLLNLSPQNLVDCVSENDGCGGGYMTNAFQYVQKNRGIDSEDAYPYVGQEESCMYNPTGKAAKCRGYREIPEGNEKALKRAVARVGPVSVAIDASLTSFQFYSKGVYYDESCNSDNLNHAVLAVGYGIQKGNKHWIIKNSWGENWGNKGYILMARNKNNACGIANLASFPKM

Sequence of Procathepsin L (P07711 whole entry): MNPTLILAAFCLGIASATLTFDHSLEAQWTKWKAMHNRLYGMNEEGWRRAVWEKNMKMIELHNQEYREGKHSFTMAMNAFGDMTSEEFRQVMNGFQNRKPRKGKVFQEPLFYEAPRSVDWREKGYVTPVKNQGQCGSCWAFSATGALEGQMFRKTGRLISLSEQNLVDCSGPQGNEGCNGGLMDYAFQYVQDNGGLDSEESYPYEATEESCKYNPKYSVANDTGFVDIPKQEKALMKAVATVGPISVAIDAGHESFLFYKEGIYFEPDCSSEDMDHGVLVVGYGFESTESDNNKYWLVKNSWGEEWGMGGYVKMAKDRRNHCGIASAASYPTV

Compound | pKi (Procathepsin L) | pKi (Cathepsin B) | pKi (Cathepsin K)
N=C(N)NCCC[C@@H](NC(=O)[C@H](CS)NC(=O)Cc1ccc(-c2ccccc2)cc1)C(=O)N[C@@H](Cc1ccccc1)C(=O)N[C@@H](Cc1ccccc1)C(N)=O (stereo in doubt; 4) | 6.77 | – | –
N=C(N)NCCC[C@H](NC(=O)[C@H](CS)NC(=O)Cc1ccc(-c2ccccc2)cc1)C(=O)N[C@@H](Cc1ccc2ccccc2c1)C(=O)NCCc1ccccc1 | 6.80 | – | –
NC(=O)C[C@H](NC(=O)Cc1ccc(-c2ccccc2)cc1)C(=O)N[C@H](CCCN=C(N)N)C(=O)N[C@@H](Cc1ccccc1)C(=O)NC(Cc1ccccc1)C(N)=O (some centres not stated) | 4.42 | – | –
CSC[C@H](NC(=O)Cc1ccc(-c2ccccc2)cc1)C(=O)NCC(=O)N[C@@H](Cc1ccccc1)C(=O)N[C@@H](Cc1ccccc1)C(N)=O ({Phenylacetyl(4-Ph)}-C(Me)GFF-NH2) | 6.03 | – | –
N=C(N)NCCC[C@H](NC(=O)[C@H](CS)NC(=O)Cc1ccc(-c2ccccc2)cc1)C(=O)N[C@@H](Cc1ccc(-c2ccccc2)cc1)C(=O)NCCc1ccccc1 | 6.57 | – | –
CSCC[C@H](NC(C)=O)C(=O)N[C@@H](CC(N)=O)C(=O)NCC(=O)N[C@@H](Cc1ccccc1)C(=O)N[C@@H](CCC(N)=O)C(N)=O (Ac-MNGFQ-NH2) | < 4.00 | – | –
N=C(N)NCCC[C@H](NC(=O)[C@H](CS)NC(=O)Cc1ccc(-c2ccccc2)cc1)C(=O)N[C@@H](Cc1c[nH]c2ccccc12)C(=O)NCCc1ccccc1 | 7.17 | 6.25 | 6.00
N=C(N)NCCC[C@@H](NC(=O)[C@H](CO)NC(=O)Cc1ccc(-c2ccccc2)cc1)C(=O)N[C@@H](Cc1ccccc1)C(=O)N[C@@H](Cc1ccccc1)C(N)=O | 4.13 | – | –

Further lines, results first:

pKi (Procathepsin L) | pKi (Cathepsin B) | pKi (Cathepsin K) | Compound
6.80 | – | – | N=C(N)NCCC[C@H](NC(=O)[C@H](CS)NC(=O)Cc1ccc(-c2ccccc2)cc1)C(=O)N[C@@H](CC1CCCCC1)C(=O)NCCc1ccccc1
5.41 | – | – | N=C(N)NCCC[C@H](NC(=O)[C@H](CCCN=C(N)N)NC(=O)[C@H](CS)NC(=O)Cc1ccc(-c2ccccc2)cc1)C(=O)NCCc1ccccc1
6.62 | – | – | CSCC[C@H](NC(=O)[C@H](CCCN=C(N)N)NC(=O)[C@@H](CSC)NC(=O)Cc1ccc(-c2ccccc2)cc1)C(=O)NCCc1ccccc1
6.68 | – | – | CC[C@H](NC(=O)[C@H](CCCN=C(N)N)NC(=O)[C@H](CS)NC(=O)Cc1ccc(-c2ccccc2)cc1)C(=O)NCCc1ccccc1
– | 4.82 | 5.54 | N=C(N)NCCC[C@H](NC(=O)[C@H](CS)NC(=O)Cc1ccc(-c2ccccc2)cc1)C(=O)N[C@@H](Cc1ccc(O)cc1)C(=O)NCCc1ccccc1
6.57 | – | – | CSC[C@@H](NC(=O)Cc1ccc(-c2ccccc2)cc1)C(=O)N[C@@H](CCCN=C(N)N)C(=O)N[C@@H](CC(C)C)C(=O)NCCc1ccccc1
